# S100A4 MyoIIA = blocks human S100A4 binding to myosin IIA peptide | inhibition, % at 10.7 µM | AID 652163 | S100A4/TAMRA-MyoIIA peptide fluorescence polarization | P26447 | actives 0.14% (n = 360,000);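 active means mean inhibition of at least 70% across replicates, with every replicate also reaching that level; inconclusive means mean inhibition reaches 70% but some replicates fall short; inactive means mean inhibition below 70%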
#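 Material: S100A4 monomer protein / Buffer or medium: 50 mM HEPES pH 7.2, 10 mM CaCl2, 100 mM KCl / Times: 5 min incubation before reading / Benchmarks: neutral control DMSO, positive control TFP / Reagent: labelled myosin peptide probe, 5 nM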
# ARNT-TACC3 inh = disruptors of human ARNT/TACC3 interaction | AlphaScreen His-ARNT PAS-B/GST-TACC3 binding, luminescence; TACC3 fragment carries E629A point mutation | inhibition, % at 9.99 µM | actives 0.66% (n = 390,000) | AID 623870;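 active means mean inhibition of replicates at least 50% and at least half of replicates each reaching 50%; inconclusive means half or more replicates reach 50% but mean below 50%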;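 further: 0% = complete ARNT plus TACC3 wells and 100% = ARNT alone without TACC3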
# PGC1a acetyl inh = lowers PGC1a acetylation signal in U2OS cells. AlphaScreen anti-acetyl-lysine; with virally co-expressed GCN5 acetyltransferase. AID 651687. actives 0.17% (n = 350,000). inhibition, % at 15.6 µM;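 active means every replicate shows inhibition of at least 40%; inconclusive means mean inhibition at least 40% but some replicate below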;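 further: 0% = neutral control wells and 100% = positive control wells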
# CASP6 VEID inh = blocks human caspase-6 cleavage activity; P55212; purified caspase-6, Z-VEID-R110 cleavage fluorescence; inhibition, % at 12.5 µM; actives 0.53% (n = 350,000); AID 686996;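 active means mean inhibition across replicates at least about 35%, with every replicate also reaching that limit, limit read from the data; inconclusive means only one of the two criteria met; inactive means neither criterion met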;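 further: 0% = median of neutral control wells and 100% = no fluorescence left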
# rRNA inh HTS = inhibitors of bacterial rRNA selective over humanized ribosomes; E. coli WT GFP vs humanized-ribosome RFP mutants, fluorescence, 24 h; hits give low values; DMSO median 0, no signal -100; GFP signal change (wild-type ribosome), % (concentration not given with the values); actives 1.6% (n = 350,000); AID 720706;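 active means significant combined selectivity score with lowered wild-type GFP, culture density cut under 30%, mutant RFP and density less affected; inactive means any of these conditions unmet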
# ERAP1 HTS inh = blocks human ERAP1 aminopeptidase activity; Q9NZ08; recombinant ERAP1, Leu-AMC fluorescence, 60 min; inhibition, % at 10.7 µM; actives 0.15% (n = 340,000);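 active means mean replicate inhibition of at least 30%, or all replicates individually reaching that 30% level; inactive means mean below 30% and not every replicate reaching it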;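 further: 0% = neutral control wells and 100% = L-leucinethiol positive control wells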
# Target sequence (Q9NZ08 whole entry, looked up): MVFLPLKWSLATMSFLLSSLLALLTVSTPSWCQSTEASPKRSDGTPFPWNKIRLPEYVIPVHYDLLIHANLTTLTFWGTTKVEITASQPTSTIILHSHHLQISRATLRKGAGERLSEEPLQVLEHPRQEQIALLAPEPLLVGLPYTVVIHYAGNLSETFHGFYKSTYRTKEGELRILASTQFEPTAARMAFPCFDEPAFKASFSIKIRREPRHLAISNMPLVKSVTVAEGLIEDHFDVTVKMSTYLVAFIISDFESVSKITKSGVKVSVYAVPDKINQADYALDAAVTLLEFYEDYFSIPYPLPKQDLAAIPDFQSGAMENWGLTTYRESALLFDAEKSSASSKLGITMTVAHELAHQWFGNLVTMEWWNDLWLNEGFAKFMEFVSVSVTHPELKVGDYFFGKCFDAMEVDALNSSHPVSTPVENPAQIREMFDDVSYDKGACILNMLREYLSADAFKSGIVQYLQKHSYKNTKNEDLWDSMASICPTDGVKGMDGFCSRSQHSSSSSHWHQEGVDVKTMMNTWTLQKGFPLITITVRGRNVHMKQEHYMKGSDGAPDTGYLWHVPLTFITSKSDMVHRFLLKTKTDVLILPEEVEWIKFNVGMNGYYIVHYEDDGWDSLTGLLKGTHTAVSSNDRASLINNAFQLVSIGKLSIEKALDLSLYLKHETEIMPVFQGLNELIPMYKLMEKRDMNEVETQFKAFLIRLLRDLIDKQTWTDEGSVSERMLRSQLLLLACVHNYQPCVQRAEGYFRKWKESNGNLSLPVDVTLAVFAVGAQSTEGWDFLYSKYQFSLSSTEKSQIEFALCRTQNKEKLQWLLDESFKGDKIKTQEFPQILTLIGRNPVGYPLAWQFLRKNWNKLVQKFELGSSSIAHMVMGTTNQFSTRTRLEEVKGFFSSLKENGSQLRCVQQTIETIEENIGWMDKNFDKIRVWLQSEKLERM
# ARNT Alpha ctr-1 = AlphaScreen artifact in ARNT/TACC3 counter-screen; shares compounds with ARNT-TACC3 inh; AC50, µM (titrated, usually from 68 µM), for inactives: top-dose activity change, negative = signal decrease; His-ARNT PASB-GST AlphaScreen artifact counter-screen, luminescence; AID 651705; actives 50% (n = 1,200);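 active means every separate test run was called active for a drop in luminescence, with AC50 within twice the top valid dose, actives reach about 71 µM in these data; inconclusive means the separate test runs disagree in their calls; inactive means all runs inactive, including signal change in the wrong direction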
# ARNT Alpha ctr-2 = AlphaScreen artifact flagged for ARNT-TACC3 inhibitors; shares compounds with ARNT-TACC3 inh; Dual-tagged His-ARNT PASB-GST AlphaScreen artifact counter-screen; AC50, µM; actives 70% (n = 45); AID 720564;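 active means luminescence drop, with half-maximal potency fitted within twice the sample's top valid dose, cut at about 70 µM in these data; inactive means the rest, including signal moving the wrong way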
# The depositor's hits bear a star; ? = inconclusive; nt = no result shown. Most compounds without a hit are left out; they make up all but 2.4% or so of the library.
SMILES,S100A4 MyoIIA,ARNT-TACC3 inh,PGC1a acetyl inh,CASP6 VEID inh,rRNA inh HTS,ERAP1 HTS inh,ARNT Alpha ctr-1,others
COCC(=O)N(C)C[C@@H]1Oc2cc(C#CC(C)(C)O)ccc2S(=O)(=O)N([C@@H](C)CO)C[C@@H]1C,0.4,-5.9,8.1,-1.8,3.9,-1.3,nt,
O=C(N[C@@H]1CC[C@H](CCn2cc(-c3ccccn3)nn2)O[C@H]1CO)c1ccc(F)cc1,-3.3,42.6*,-9.3,-4.7,3.3,-6.4,43.3µM*,
CC(C)C(=O)NC(c1cccc([N+](=O)[O-])c1)c1ccc2cccnc2c1O (stereo not drawn),8.9,63.0*,28.3,-5.0,-0.4,1.3,16.8µM*,
Cc1cc(C)c(S(=O)(=O)N2CCCC2=O)c(C)c1N(C)S(C)(=O)=O,3.0,9.2*,0.8,-1.0,26.5,3.5,-5.4%,
Cc1[nH]n(-c2ccccc2)c(=O)c1/C=N/NC(=O)c1cccc(F)c1,7.5,58.4*,nt,nt,-6.6,1.8,43.4µM*,
C[N+]1(CC(=O)OCCCc2ccccc2)CCCCC1,-5.0,-2.3,13.7,-8.1,15.9,25.5,nt,
COc1ccc(NC(=O)Nc2cccc3c2O[C@@H](CN(C)Cc2ccncc2)[C@@H](C)CN([C@@H](C)CO)C3=O)cc1,8.8,-11.8,0.0,3.8,-1.8,-1.9,nt,
O=C(Cn1cnc([N+](=O)[O-])n1)c1ccccc1,-5.7,-1.2,nt,-3.2,2.7,-2.7,nt,
Cc1cc(=O)[nH]c2ccc(S(=O)(=O)Nc3ccccc3)cc12,-6.1,-2.6,1.9,-1.4,-5.6,-2.5,nt,
CCCNC(=O)N1CC(=O)N2[C@H](C1)[C@@H](c1ccc(-c3ccccc3)cc1)[C@@H]2CO,nt,nt,nt,nt,1.1,nt,nt,
CCSc1nnc(NC(=O)c2ccccn2)s1,nt,52.2*,4.3,nt,nt,nt,30.7µM*,
CC(OC(=O)c1cccc(N(C)C)c1)C(=O)N1CCc2ccccc2C1 (stereo not drawn),-9.1,1.8,nt,2.0,-5.9,2.1,nt,
Cc1ccc(C)c(S(=O)(=O)N2CCN(Cc3ccc(O)c4ncccc34)CC2)c1,4.3,54.3*,38.3,4.7,-57.5,0.1,17.3µM*,
O=C(NCc1ccc2c(c1)OCO2)c1cc(COc2c(F)cccc2F)on1,12.5,0.6,nt,-0.2,-8.8,-0.2,nt,
CCOC(=O)c1nnc(-c2ccccc2)o1,nt,1.5,7.9,nt,nt,nt,nt,
C(=N\Nc1ncnc2nc[nH]c12)/c1cccs1,2.5,50.9*,nt,0.9,1.7,0.0,-13.5%,
COc1ccc(NC(=O)N2C[C@@H]3N[C@H](C2)C3c2ccc(-c3cccc(F)c3)cc2)cc1 (stereo partly drawn),-1.7,nt,-16.8,-1.0,-61.3,-2.5,nt,
O=C1NC(=O)/C(=C/c2ccc(-c3cc(C(=O)O)ccc3Cl)o2)S1,-2.5,12.3,nt,4.9,-22.5,-36.0,nt,
CO[C@H]1CN(C)C(=O)c2cc(NC(=O)CC(F)(F)F)ccc2OC[C@H](C)N(C(=O)c2ccccc2F)C[C@H]1C,-10.3,nt,5.4,0.9,-0.7,-0.6,nt,
CNC(=O)C[C@H]1CC[C@@H]2[C@@H](COc3ccc(NC(=O)Nc4cccc(F)c4)cc3C(=O)N2C)O1,nt,nt,0.6,nt,-9.8,nt,nt,
Cc1ccc(OCc2ccc(C(=O)NN)o2)c([N+](=O)[O-])c1,-1.0,1.7,6.5,0.0,1.4,-1.7,nt,
C/C(=C\C(=O)c1ccccc1)Nc1ccc(N2CCOCC2)cc1,nt,39.3*,2.6,nt,nt,nt,-26.5%,
CC(C)CC1NC(=S)N(C2CCCCC2)C1=O (stereo not drawn),nt,-19.9,11.5,nt,nt,nt,nt,
COC(=O)c1ccc(C(=O)O)nc1,-0.8,52.6*,nt,2.4,6.5,0.6,-15.0%,
C[C@H](NC(=O)C[C@@H]1CC[C@@H]2[C@H](COC[C@H](O)CN2C(=O)Nc2cc(Cl)cc(Cl)c2)O1)c1ccccc1,9.8,8.6,-0.5,-0.1,-33.0,-0.2,nt,
SMILES,S100A4 MyoIIA,ARNT-TACC3 inh,PGC1a acetyl inh,CASP6 VEID inh,rRNA inh HTS,ERAP1 HTS inh,ARNT Alpha ctr-1,others
O=C(Cc1ccccc1)NC(c1ccco1)c1ccc2cccnc2c1O (stereo not drawn),nt,nt,nt,nt,nt,nt,nt,ARNT Alpha ctr-2=8.67*
CC(C)C(=O)NC(c1ccco1)c1ccc2cccnc2c1O (stereo not drawn),nt,53.4*,15.9,nt,nt,nt,28.5µM*,ARNT Alpha ctr-2=9.4*
CC1=NOC(=O)/C1=C\c1ccc(-c2ccc(Cl)c(C(=O)O)c2)o1,-0.9,-2.7,7.8,31.1,5.3,-56.7,nt,
COc1ccc(NC(=O)CSc2ccc3nnc(-c4ccccn4)n3n2)cc1,2.3,66.4*,nt,2.9,3.3,2.5,-16.9%,
CC(C)C(=O)NC(c1ccco1)c1cc(Cl)c2cccnc2c1O (stereo not drawn),nt,nt,nt,nt,nt,nt,nt,ARNT Alpha ctr-2=43.1*
Cc1ccc(NC(=O)CSc2n[nH]c(-c3ccccn3)n2)cc1,-1.1,69.5*,14.8,-2.8,-45.2,-6.7,9.15µM*,
CC(C)(C)OC(=O)N1CCN(Cc2ccc(O)c3ncccc23)CC1,nt,nt,nt,nt,nt,nt,1.1µM*,
COc1cccc(/C=N/Nc2nc3ccccc3[nH]2)c1O,-1.6,57.9*,14.5,0.6,-28.6,-1.9,-41.8%,
O=C(Nc1ccccc1SC(=O)c1ccccc1)c1ccccc1,-2.3,nt,-2.0,-2.3,nt,-1.1,nt,
O=C(NCC[C@H]1CC[C@H](NS(=O)(=O)c2ccc(F)cc2)[C@@H](CO)O1)c1ccccc1F,3.9,nt,2.1,1.7,-1.6,3.0,nt,
O=C(N[C@H]1CC[C@@H](CCn2cc(-c3ccccn3)nn2)O[C@H]1CO)c1ccncc1,4.4,65.3*,6.8,1.1,0.2,-2.3,31.3µM*,
C=C1c2cccc(O)c2C(=O)C2C(=O)[C@]3(O)C(=O)C(C(N)=O)C(=O)[C@@H](N(C)C)[C@@H]3[C@@H](O)[C@H]12 (stereo partly drawn),-1.4,54.3*,2.4,nt,nt,7.3,-18.6%,
Nn1c(SC/C=C/c2ccccc2)nnc1-c1ccccn1,nt,53.6*,1.7,nt,nt,nt,59.9µM*,
c1c[nH]c(CN2CCN(Cc3ncc[nH]3)CC2)n1,-0.1,52.7*,2.1,-259.5,nt,-1.7,-3.4%,
CCOC(=O)c1csc(-c2ccc(OC)c(OC)c2)n1,-4.6,0.1,nt,9.3,0.1,-1.8,nt,
